From PubChem
Only some compounds are listed: those with a hit (about 2.4% of all), similar ones and a draw of the others.
MC4R barr agon = MC4R agonists recruiting beta-arrestin, primary screen, cell-based, luminescence, agonist arm of biased-ligand search; Melanocortin receptor 4 (Homo sapiens), P32245; U2OS MC4R beta-arrestin complementation; percent of melanotan II response, DMSO zero; activation, % at 8.9 µM; 360,000 compounds, 0.98% hits; AID 540308, 2011;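 active = activation above a per-plate cutoff, the mean activation of sample wells on that plate plus 3 SD, cut at about 8% in these data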
Target sequence (P32245 whole entry, looked up): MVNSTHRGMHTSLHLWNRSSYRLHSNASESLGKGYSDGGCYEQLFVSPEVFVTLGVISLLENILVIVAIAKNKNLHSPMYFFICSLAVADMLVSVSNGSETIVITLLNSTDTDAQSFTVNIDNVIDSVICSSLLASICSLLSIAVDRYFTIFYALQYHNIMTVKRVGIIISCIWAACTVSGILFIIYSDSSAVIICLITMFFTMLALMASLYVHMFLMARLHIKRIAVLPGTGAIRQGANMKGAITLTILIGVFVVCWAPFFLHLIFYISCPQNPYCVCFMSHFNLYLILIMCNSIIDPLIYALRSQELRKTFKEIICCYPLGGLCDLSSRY
H9c2 TAG inh = inhibitors of triacylglycerol accumulation, primary screen, cell-based, uHTS, fluorescence, H9c2 | 230,000 compounds, 0.66% hits | H9c2 cells, Nile Red lipid (TAG) fluorescence; cells loaded with 200 µM oleic acid | inhibition, % at 12.5 µM;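 active = pattern-corrected inhibition of lipid staining of at least 50% with the nuclear-stain viability signal not falling by more than 50%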
MC4R antag cAMP = MC4R antagonists of cAMP signaling, primary screen, cell-based, TR-FRET, antagonist arm of biased-ligand search | Melanocortin receptor 4 (Homo sapiens), P32245 | MC4R-expressing cells, MTII-stimulated cAMP, LANCE TR-FRET | inhibition, % at 6.5 µM | 360,000 compounds, 0.48% hits | AID 540295, 2011;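 active = inhibition above its plate's cutoff, the mean of tested wells on that plate plus 3 SD, cut at about 29% in these data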
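system = U2OS cells with stable human MC4R expression | also added = Melanotan II challenge after compound preincubation | dosing = one concentration, 6.5 µM nominal | incubation = compound 30 min, challenge 1 h, detection 1 h | measured by = TR-FRET with Eu-cAMP and labeled anti-cAMP, 671 nm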
NTR1 ag = agonists of human NTR1, primary screen, imaging, U2OS cells, beta-arrestin-GFP, high content. Neurotensin receptor type 1 (Homo sapiens), P30989. NTR1-U2OS beta-arrestin-GFP spot imaging, agonist mode. activation, % at 20 µM. 330,000 compounds, 0.17% hits. AID 493036, 2011;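 active = activation at or above 40% of the spot to cytoplasm intensity ratio, with at least 20 cells analyzed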
Target sequence (P30989 whole entry, looked up): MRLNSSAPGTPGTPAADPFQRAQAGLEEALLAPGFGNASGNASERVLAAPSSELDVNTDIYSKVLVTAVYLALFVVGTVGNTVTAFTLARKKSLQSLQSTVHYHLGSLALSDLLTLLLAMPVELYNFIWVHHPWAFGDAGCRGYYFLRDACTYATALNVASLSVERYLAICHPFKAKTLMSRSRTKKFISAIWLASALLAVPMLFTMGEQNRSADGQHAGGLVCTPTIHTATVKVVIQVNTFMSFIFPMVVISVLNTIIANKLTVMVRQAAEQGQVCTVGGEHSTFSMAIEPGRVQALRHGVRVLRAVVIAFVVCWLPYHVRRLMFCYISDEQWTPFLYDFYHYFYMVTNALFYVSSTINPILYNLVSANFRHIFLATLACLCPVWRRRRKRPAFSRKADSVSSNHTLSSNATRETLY
aDG glyco up = activators of alpha-DG glycosylation, primary screen, uHTS, Pro5-aDG cells, AlphaScreen | AID 624168, 2012 | alpha-DG glycosylation AlphaScreen (IIH6); 0% Pro5, 100% B10-LARGE cell signal | 360,000 compounds, 0.22% hits | activation, % at 10 µM;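 active = activation of at least 8% versus controls, or a plate z-score of at least 8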;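 note: Pro5 are CHO cells carrying HIG-tagged alpha-DG that lacks glycosylation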
Tb MetRS inh = T. brucei MetRS inhibitors, primary screen, biochemical, luminescence; methionyl-tRNA synthetase (Trypanosoma brucei brucei); purified T. brucei MetRS, ATP depletion, Kinase-Glo luminescence; inhibition, % at 11.9 µM; 360,000 compounds, 0.4% hits; AID 624268, 2012;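 active = inhibition above a per-plate cutoff of the control wells' mean inhibition plus 3 SD, cut at about 5.5% in these data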
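Dosing: 11.9 µM single point; system: parasite MetRS enzyme; technique: luminescence of leftover ATP; times: 15 min enzyme-compound preincubation, 2 h reaction, 10 min detection, 25 °C; replicates: each compound tested once; read-out basis: percent inhibition relative to median high and low control wells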
cAMP nonselect = nonselective cAMP signaling inhibitors, parental cells, counter-screen for MC4R biased antagonist project, cell-based, TR-FRET, U2OS, forskolin, triplicate; AID 602193, 2012; 1,600 compounds, 26% hits; inhibition, % at 6.5 µM; shares compounds with MC4R antag cAMP; LANCE TR-FRET;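 active = mean inhibition over triplicates above the low-control well mean plus 3 SD, set per campaign, cut at about 13% in these data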;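 note: signal is single emission at 671 nm which falls as cellular cAMP rises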
MC4R cAMP antag = MC4R cAMP antagonists, retest, confirmation, cell-based, TR-FRET. shares compounds with MC4R antag cAMP. MC4R-expressing cells, MTII-stimulated cAMP. inhibition, % at 6.5 µM. 1,600 compounds, 27% hits. AID 602195, 2012; in the data active = inhibition above about 29%
Each line names hits and unclear results; the compound was inactive in the other large screens (follow-up assays come after a bar, where shown).

COC(=O)Nc1ccc(OCC(=O)N2CCOCC2)cc1	none (no result: H9c2 TAG inh)
Cc1cc(NC(=O)COC(=O)CNS(=O)(=O)c2ccc(C)c(C)c2)no1	MC4R antag cAMP 47 | cAMP nonselect 14 | MC4R cAMP antag 30
Cc1cccc(N2CCN(C(C(=O)NCc3ccccc3)c3ccc(C(F)(F)F)cc3)CC2)c1C (centres undefined)	none (no result: MC4R barr agon, H9c2 TAG inh, MC4R antag cAMP, NTR1 ag)
CCOC(=O)C1(C)CCN1C(=O)c1cc(-c2ccc(Cl)cc2)oc1C (centres undefined)	none (no result: NTR1 ag)
CC(N)c1csc(Nc2nncc3ccccc23)n1 (centres undefined)	none (no result: NTR1 ag)
O=C(CNS(=O)(=O)c1ccc2ccccc2c1)OCc1nnc(-c2ccccc2)o1	MC4R antag cAMP 35 | cAMP nonselect 17 | MC4R cAMP antag 35
Cc1cc(C)cc(CC(=O)N2CCC2(C)C(=O)NS(=O)(=O)c2cc(C)ccc2F)c1 (centres undefined)	none (no result: NTR1 ag)
Cc1ccc(NC(=O)c2nc(S(=O)(=O)Cc3ccccc3C)ncc2Cl)cc1C	MC4R antag cAMP 32 (no result: H9c2 TAG inh) | cAMP nonselect 30 | MC4R cAMP antag inactive
COc1ccc(C(O)c2nc(-c3ccc(OC)c(OC)c3)cs2)cc1 (centres undefined)	none (no result: NTR1 ag)
C=CCn1c(C)cc(C(=O)COc2ccc(N(C)S(=O)(=O)c3ccc(NC(C)=O)cc3)cc2)c1C	MC4R antag cAMP 40 | cAMP nonselect inactive | MC4R cAMP antag inactive
O=C(NNC(=O)c1ccccc1F)c1ccc(S(=O)(=O)N2CCCCC2)cc1	none
COC(=O)c1sc(N2C(=O)C(O)=C(C(=O)c3ccc(C)o3)C2c2ccc(F)cc2)nc1C (centres undefined)	MC4R antag cAMP 33 (no result: H9c2 TAG inh) | cAMP nonselect 17 | MC4R cAMP antag inactive
O=C(O)CCn1c(=O)n(CCC(=O)O)c(=O)n(CCC(=O)O)c1=O	MC4R antag cAMP 28.6 | cAMP nonselect inactive | MC4R cAMP antag inactive
Cc1ccc2nc(SCC(=O)NCc3ccc(S(N)(=O)=O)cc3)[nH]c2c1	none (no result: H9c2 TAG inh)
CCOC(=O)CCC(NC(=O)c1ccccc1C(=O)NC(CCC(=O)OCC)C(=O)OCC)C(=O)OCC (centres undefined)	MC4R antag cAMP 29 | cAMP nonselect inactive | MC4R cAMP antag inactive
CCCCCCCCCCCCCCCCn1cc[n+](CC(C)=O)c1	MC4R barr agon 15.8, MC4R antag cAMP 28.7 (no result: NTR1 ag) | cAMP nonselect inactive | MC4R cAMP antag 32.5
CNc1nc(N/N=C/c2cc([N+](=O)[O-])ccc2F)nc(Nc2ccccc2)n1	MC4R antag cAMP 47 (no result: NTR1 ag) | cAMP nonselect 19 | MC4R cAMP antag 62
COc1ccccc1C#CC1=CC(=O)CC(C)(C)C1	none (no result: NTR1 ag)
COc1ccc(NC(=O)Cn2c([N+](=O)[O-])cnc2C)c(OC)c1	none (no result: NTR1 ag)
CC(C)c1nnc(NC(=O)c2nc(S(=O)(=O)Cc3ccccc3)ncc2Cl)s1	MC4R antag cAMP 51 (no result: H9c2 TAG inh) | cAMP nonselect 25 | MC4R cAMP antag 47
CCOC(=O)N1CCC(N2CCCC(CO)(Cc3ccccc3C)C2)CC1 (centres undefined)	none
C#CCOCCOCCOCCNc1nc(N2CCN(C(=O)CCCCCCCCCCNC(=O)[C@H]([C@@H](C)CC)n3cc(CCCCN=C(N)N)nn3)CC2)nc(N2CCN(C(=O)CCCCCCCCCCNC(=O)[C@@H]([C@H](C)O)n3cc(C)nn3)CC2)n1	MC4R antag cAMP 38 | cAMP nonselect 19 | MC4R cAMP antag 55
c1ccc(CCNc2cc(-c3ccc4ccccc4c3)nc3ccnn23)nc1	none (no result: NTR1 ag)
COc1ccc2nc(NC(=O)c3ccc([N+](=O)[O-])o3)sc2c1	none (no result: H9c2 TAG inh)
COc1ccc(/C=C/C(=O)NNC(=O)c2ccncc2)c(OC)c1	none
N/C(=N\OC(=O)c1ccc(Cl)c([N+](=O)[O-])c1)c1ccccc1	MC4R antag cAMP 44.2 (no result: H9c2 TAG inh) | cAMP nonselect 22.4 | MC4R cAMP antag 36.0
CC(=O)c1cn(CC(=O)NCc2ccc3c(c2)OCO3)c2ccccc12	MC4R antag cAMP 31 | cAMP nonselect inactive | MC4R cAMP antag inactive
CN(c1ccccc1)S(=O)(=O)c1ccc(NC(=O)c2nc(S(C)(=O)=O)ncc2Cl)cc1	MC4R antag cAMP 57 (no result: H9c2 TAG inh) | cAMP nonselect 26 | MC4R cAMP antag 36
Cc1cccc2cc(C#N)c(SCC(=O)NCc3cccs3)nc12	MC4R antag cAMP 39 (no result: H9c2 TAG inh) | cAMP nonselect 41 | MC4R cAMP antag 80
Cc1ccc(S(=O)(=O)N2CCC(C(=O)OC3CCOC3=O)CC2)cc1C (centres undefined)	MC4R antag cAMP 40 | cAMP nonselect 19 | MC4R cAMP antag 41
N/C(=N\OC(=O)c1ccc(Cl)c([N+](=O)[O-])c1)c1ccccn1	MC4R antag cAMP 47.8 | cAMP nonselect 28.3 | MC4R cAMP antag 39.9
O=C(NC1=NCCS1)c1ccc(Cl)c(S(=O)(=O)N2CCCC2)c1	MC4R antag cAMP 32.0 | cAMP nonselect inactive | MC4R cAMP antag inactive
COC(=O)c1cc(C)nc2c1C(=O)C(=O)C=C2N1CCOCC1	none (no result: H9c2 TAG inh)
O=c1ccoc2ccccc12	none (no result: H9c2 TAG inh, NTR1 ag)
O=S1(=O)CC(N2CC=CC2)CN1Cc1ccccc1 (centres undefined)	none (no result: MC4R barr agon, H9c2 TAG inh, MC4R antag cAMP, NTR1 ag)
CC(=O)c1cccc(S(=O)(=O)N2CCC(C(=O)OC3CCOC3=O)CC2)c1 (centres undefined)	MC4R antag cAMP 40 | cAMP nonselect 19 | MC4R cAMP antag 57
CC(C)(C)OC(=O)N1CCC[C@H]1c1nnc(SCc2ccc(Cl)cc2)o1	none
CN(C)c1ccnc(Nc2ccc(O)cc2)c1C#N	MC4R antag cAMP 29 (no result: H9c2 TAG inh) | cAMP nonselect inactive | MC4R cAMP antag inactive
CC(C)Nc1ncnc2ccc(Br)cc12	none (no result: H9c2 TAG inh)
CC1CC(Nc2ccccc2)c2ccccc2N1C(=O)c1ccncc1 (centres undefined)	MC4R antag cAMP 34 | cAMP nonselect inactive | MC4R cAMP antag inactive
CCCC(C)(C)C(=O)N1CCC1(C)C(=O)Nc1ccc2c(c1)OCCO2 (centres undefined)	none (no result: NTR1 ag)
